DENV2 CPE rescue = inhibitors of DENV2 cytopathic effect; DENV2-infected cells, cytopathic effect rescue, plate reader; CPE inhibition, % at 9.99 µM; 1.7% of 350,000 active; AID 651640; in the data active = CPE inhibition above about 20%, passing the limit was not always enough; inconclusive = no clear call, values can overlap the other calls; tested in BHK-21 cells
SIRT5 inh = inhibitors of human sirtuin-5 desuccinylase; AID 652115; inhibition, % at 15 µM; Q9NXA8; 1.1% of 330,000 active; Purified SirT5, succinyl-peptide AMC, trypsin-coupled fluorescence; in the data active = inhibition above about 15%; inconclusive = no clear call, values can overlap the other calls
E-selectin induc = induces E-selectin expression in human endothelial cells | P16581 | 0.37% of 260,000 active | activation, % at 7.58 µM | AID 686992 | HUVEC E-selectin immunofluorescence imaging; normalized: neutral wells 0, TNF-alpha wells 100;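 active = mean E-selectin-positive cell signal at least 10% of the positive control, reached in at least 60% of replicates, without over 20% cell loss; inconclusive = no rule given, readout overlaps actives, possibly toxicity-flagged; inactive = the rest, including those meeting only one limit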
Target sequence (P16581 whole entry, looked up): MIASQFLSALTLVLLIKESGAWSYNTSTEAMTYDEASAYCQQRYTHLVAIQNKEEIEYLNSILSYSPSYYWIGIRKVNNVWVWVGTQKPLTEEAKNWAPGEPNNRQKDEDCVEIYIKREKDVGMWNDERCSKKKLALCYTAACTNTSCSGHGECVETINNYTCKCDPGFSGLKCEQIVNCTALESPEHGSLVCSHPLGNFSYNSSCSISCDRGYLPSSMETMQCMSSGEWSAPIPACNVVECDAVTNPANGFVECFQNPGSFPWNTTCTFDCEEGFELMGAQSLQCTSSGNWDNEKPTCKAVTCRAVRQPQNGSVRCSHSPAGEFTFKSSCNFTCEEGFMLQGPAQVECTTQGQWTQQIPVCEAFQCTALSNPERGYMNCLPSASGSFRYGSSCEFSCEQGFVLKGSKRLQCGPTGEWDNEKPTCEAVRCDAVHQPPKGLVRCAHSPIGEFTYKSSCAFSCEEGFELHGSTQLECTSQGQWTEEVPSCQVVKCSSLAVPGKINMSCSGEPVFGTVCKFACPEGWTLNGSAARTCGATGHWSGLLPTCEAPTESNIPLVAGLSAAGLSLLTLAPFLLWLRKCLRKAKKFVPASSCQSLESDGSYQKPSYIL
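Test system – human umbilical vein endothelial cells (HUVEC), E-selectin induction · Input – 3,000 HUVEC seeded per well · Buffer or medium – EGM-2, gelatin · Compound dosing – single-point compound dose · Detection – immunofluorescence imaging · Measure – percent E-selectin-positive cells · Controls – TNF-alpha high, DMSO low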
Hits are given with their value; – = inactive; ? = inconclusive; · = no result shown; ! = not active in a repeat. Most compounds without a hit are left out; they make up all but 2.8% or so of the library.

SMILES	DENV2 CPE rescue	SIRT5 inh	E-selectin induc
C[C@@H]1CCCCO[C@H](CN(C)C(=O)C2CCCCC2)[C@H](C)CN([C@@H](C)CO)C(=O)c2cc(NC(=O)Nc3cccc4ccccc34)ccc2O1	–	–	–
O=C(NC1CCC1)[C@@H]1[C@@H](CO)[C@@H]2Cn3c(ccc(-c4ccc(F)cc4)c3=O)[C@H]1N2	–	–	–
Cc1cc(C)n(CCC(=O)N2c3ccccc3CC2C)n1 (centres undefined)	–	16.5	·
CCCC(=O)Nc1ccc2c(c1)OC[C@@H](C)N(C(=O)CC1CC1)C[C@@H](C)[C@H](OC)CN(C)C2=O	–	·	–
CC1(C)CC(=O)C2=C(C1)NC(=O)NC2c1ccccc1Cl (centres undefined)	–	–	–
O=C(CN1CCN(Cc2ccccc2)CC1)N/N=C/C=C/c1ccco1	·	·	–
COc1ccc2c3c([nH]c2c1)[C@@H](CO)N(C(=O)Nc1ccccc1F)CC31CCN(C(C)=O)CC1	–	·	–
C[C@@H]1CN([C@H](C)CO)S(=O)(=O)c2ccc(C#Cc3ccc(F)cc3)cc2O[C@@H]1CN(C)C(=O)NC1CCCCC1	–	19	–
C[C@H]1CN([C@@H](C)CO)S(=O)(=O)c2ccc(/C=C/c3ccccc3)cc2O[C@H]1CN(C)C(=O)c1ccc2c(c1)OCO2	–	22.4	–
CCNC(=O)[C@@H]1[C@@H](CO)[C@@H]2Cn3c(ccc(-c4cccnc4)c3=O)[C@@H]2N1Cc1ccc2c(c1)OCO2	–	23	–
C[C@H](CO)N1C[C@H](C)[C@H](CN(C)CC2CC2)Oc2ccc(NC(=O)CCC(F)(F)F)cc2CC1=O	21	–	–
C/C=C/c1cnc2c(c1)C(=O)N([C@H](C)CO)C[C@@H](C)[C@H](CN(C)C(=O)C1CC1)O2	·	·	–
CCOC(=O)C(=O)Nc1nnc(SCc2ccc(F)cc2)s1	–	–	39
CN(C)CCCNC(=O)C[C@@H]1C=C[C@H](NS(=O)(=O)c2ccc(F)cc2)[C@@H](CO)O1	–	–	–
C[C@H]1CN([C@@H](C)CO)C(=O)c2cc(-c3ccccc3)cnc2O[C@@H]1CN(C)C(=O)c1ccccc1F	?	–	–
C/C=C/c1ccc2c(c1)O[C@H](CN(C)Cc1ccccn1)[C@@H](C)CN([C@@H](C)CO)S2(=O)=O	–	–	–
CCC(=O)Nc1ccc2c(c1)C(=O)N(C)C[C@H](OC)[C@@H](C)CN(CC1CCCCC1)[C@H](C)CO2	–	18	–
C[C@@H]1CCCCO[C@H](CN(C)Cc2ccncc2)[C@H](C)CN([C@H](C)CO)C(=O)c2cc(NS(=O)(=O)c3ccccc3)ccc2O1	28	–	·
Nc1c(Br)cc(Br)c2c1C(=O)c1c(cccc1S(=O)(=O)O)C2=O	–	–	123.9
O=C(O)Cc1ccc(Nc2cnn(C34CC5CC(CC(CC(=O)O)(C5)C3)C4)c(=O)c2Cl)cc1	–	15	–
Cc1ccc(N=C2NC(=O)/C(=C/c3cn(C)c4ccccc34)S2)cc1C	–	26	–
C[C@@H]1CN([C@@H](C)CO)S(=O)(=O)c2ccc(-c3ccc(F)cc3)cc2O[C@@H]1CN(C)C	–	–	–
CCOC(=O)c1cc(-c2cc(OC)c(OC)c(OC)c2)nc2c1c(=O)[nH]c(=O)n2Cc1ccccc1	–	20.3	·
OC(CSc1ccc(F)cc1)CN1CCN(c2ccccc2)CC1 (centres undefined)	–	–	56
O=C(C1CCC1)N1CC[C@@H]2[C@H](CO)Nc3ccc(C#Cc4ccc(F)cc4)cc3[C@@H]21	–	–	34.4
SMILES	DENV2 CPE rescue	SIRT5 inh	E-selectin induc
C[C@@H]1CN([C@H](C)CO)C(=O)c2cc(-c3ccccc3)cnc2O[C@@H]1CN(C)C(=O)c1cccnc1	–	15.5	–
COc1ccc(CNC(=O)C[C@H]2CC[C@@H]3[C@@H](COc4ccc(NC(C)=O)cc4C(=O)N3C)O2)cc1	–	–	–
NC(=O)C1CCN(C(=O)C2(NC(=O)Nc3cccc(F)c3)CCCCC2)CC1	45	–	·
COc1ccc(C#Cc2ccc([C@@H]3[C@@H](CO)N4CCCCN(S(=O)(=O)c5ccccc5)C[C@@H]34)cc2)cc1	31.7	–	·
COc1ccc(C#Cc2ccc3c(c2)[C@]2(C(=O)N3)[C@H](c3ccc(O)cc3)N3[C@H](c4ccccc4)[C@H](c4ccccc4)OC(=O)[C@H]3[C@@H]2C(=O)N2CCCCCCC2)cc1	–	–	·
C[C@H]1CN([C@@H](C)CO)C(=O)c2cc(NS(=O)(=O)c3ccccc3)ccc2O[C@@H]1CN(C)C(=O)Nc1ccc(C(F)(F)F)cc1	·	·	–
CCCCCCCCN1C(=O)[C@H](CC(=O)NCCCC)C[C@@]2(C(=O)OCC)CCCC=C12	–	·	·
O=C(C1CCOCC1)N1CC(=O)N2[C@H](CO)[C@H](c3ccc(-c4ccccc4F)cc3)[C@@H]2C1	–	–	–
Cc1noc(C)c1NC(=O)N(C)C[C@H]1Oc2ccc(NC(=O)NC(C)C)cc2CC(=O)N([C@@H](C)CO)C[C@@H]1C	–	–	·
OC[C@H]1[C@H](c2ccc(C#CC3(O)CCCC3)cc2)[C@H]2CN(Cc3ccncc3)CCCCN21	–	–	–
O=C(Nc1ccc(S(=O)(=O)NC2=NCCCCC2)cc1)c1cccs1	65	–	–
CC(C(=O)Nc1ccccc1)N(C)Cc1cccs1 (centres undefined)	–	–	·
N#C[C@@H]1[C@H](c2ccc(C3=CCCCC3)cc2)[C@H](CO)N1C(=O)NC1CCCCC1	–	–	–
C[C@H]1CN([C@@H](C)CO)C(=O)c2cc(C#CC3CCCCC3)cnc2O[C@H]1CN(C)S(=O)(=O)c1cccc(F)c1	–	–	–
COc1ccc(C=NNc2ccc(S(=O)(=O)Nc3ccccc3C(=O)O)cc2[N+](=O)[O-])c(OC)c1	·	44	·
O=C(C[C@@H]1C[C@H]2c3cc(NC(=O)Nc4ccccc4F)ccc3O[C@H]2[C@H](CO)O1)NCc1cc(F)ccc1F	?	–	–
Cc1ccc2nc(SC(C)C(=O)N3CCCCC3)[nH]c2c1 (centres undefined)	–	–	–
CNC(=O)C[C@@H]1CC[C@@H]2[C@H](COC[C@H](O)CN2C(=O)Nc2cccc(OC)c2)O1	–	–	–
C=CCS(=O)(=O)N1CCCC(N(C)CCc2ccc(OC)c(OC)c2)C1 (centres undefined)	–	–	–
O=C(C[C@H]1C[C@H]2c3cc(NC(=O)Nc4ccc(F)cc4)ccc3O[C@H]2[C@H](CO)O1)NC1CCCCC1	–	–	–
C[C@@H]1CN([C@H](C)CO)C(=O)c2cc(NC(=O)Nc3ccc4c(c3)OCO4)ccc2O[C@H]1CN(C)C(=O)Nc1ccc(F)cc1	–	·	–
C[C@H](CO)N1C[C@H](C)[C@H](CN(C)C(=O)c2ccccn2)Oc2ncc(Br)cc2C1=O	73!	–	–
Nc1nnc(SCC(=O)Nc2ccc(N3CCOCC3)c(Cl)c2)s1	–	–	–
O=C(C[C@@H]1CC[C@@H]2[C@H](COC[C@@H](O)CN2C(=O)Nc2cccc(Cl)c2)O1)N1CCCCC1	–	–	–
O=C(N[C@H]1CC[C@@H](CCNS(=O)(=O)Cc2ccccc2)O[C@@H]1CO)c1ccccc1F	–	–	–
SMILES	DENV2 CPE rescue	SIRT5 inh	E-selectin induc
C[C@H](CO)N1C[C@H](C)[C@@H](CN(C)C(=O)Cc2cccnc2)Oc2ncc(-c3ccccc3)cc2C1=O	–	–	–
Cc1ccccc1-c1ccc(C2[C@@H]3CN(C(=O)Cc4ccncc4)C[C@H]2N3)cc1 (some centres undefined)	86!	·	–
COc1ccc(S(=O)(=O)Nc2ccc3c(c2)C(=O)N([C@H](C)CO)C[C@H](C)[C@H](CN(C)S(=O)(=O)c2cccs2)OCCCC[C@@H](C)O3)cc1	–	–	·
COc1ccc(-n2nc(C(=O)NCC(=O)NCCCN3CCCCCC3)c3ccccc3c2=O)cc1Cl	–	–	–
C[C@H]1CCCCO[C@@H](CN(C)Cc2ccc(C(=O)O)cc2)[C@@H](C)CN([C@@H](C)CO)C(=O)c2cc(NS(=O)(=O)c3ccc(Cl)cc3)ccc2O1	–	–	–
CCCNC(=O)N1C[C@@H]2N[C@H](C1)C2c1ccc(-c2ccc(OC)cc2)cc1 (some centres undefined)	32!	·	–
CCn1c(=O)c2cc(C(=O)N3CCN(C)CC3)sc2c2ccccc21	?	–	–
Cc1cc(-c2n[nH]c(=S)n2/N=C/c2cccs2)n[nH]1	?	–	–

Screens deposited in PubChem by Broad Institute.
